≈ marks a conversion by molar mass, not a printed value. Calls of active or inactive are those of the source. The rule behind the calls is not given here.
Tests used:
Staphylococcus aureus [1] = test: Antibacterial activity against Staphylococcus aureus NCTC 8325 harboring genetic deletion of mepRA gene and carrying expression vector pG154 with mepA gene after 16 to 20 hrs by broth microdilution method in presence of anhydrous tetracycline; type: functional
Method in brief: (§1)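 Broth microdilution in cation-adjusted MHB containing anhydrous tetracycline at 100 ng/ml final to induce the pG154 expression vector. Twofold DMSO compound dilutions were used (2% DMSO final) with 1 × 10^4 cells per well. Incubation was 37 °C for 16–20 h, and absorbance was read at 600 nm.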

Staphylococcus aureus [2] = test: Downregulation of ribD gene expression in MBX-1090-resistant Staphylococcus aureus isolate d20A1 at 50 ug/ml by RT-PCR analysis relative to wild type; type: functional
Staphylococcus aureus [3] = test: Antibacterial activity against Staphylococcus aureus NCTC 8325 harboring genetic deletion of mepRA gene after 16 to 20 hrs by broth microdilution method; type: functional
Method in brief: (§2)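 Broth microdilution in cation-adjusted Mueller Hinton broth. Compounds were serially diluted twofold in DMSO at 50-fold final strength (2% DMSO final). The inoculum was 1 × 10^4 cells per well. Plates were incubated at 37 °C for 16–20 h, and growth was read as absorbance at 600 nm.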

Staphylococcus aureus [4] = test: Downregulation of ribE gene expression in MBX-1090-resistant Staphylococcus aureus isolate d20A1 at 50 ug/ml by RT-PCR analysis relative to wild type; type: functional
[5] = Selectivity ratio of MIC for MBX-1090-resistant Staphylococcus aureus isolate d20A1 to MIC for Staphylococcus aureus NCTC 8325; type: functional
Method in brief: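 Ratio of resistant-mutant MIC to NCTC 8325 MIC. Both MICs came from broth microdilution in cation-adjusted MHB with 2% DMSO final and 1 × 10^4 cells per well, incubated at 37 °C for 16–20 h and read at 600 nm.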

Staphylococcus aureus [6] = test: Antibacterial activity against Staphylococcus aureus NCTC 8325 harboring genetic deletion of mepRA gene and carrying expression vector pG154 after 16 to 20 hrs by broth microdilution method in presence of anhydrous tetracycline; type: functional; method in brief: as §1
Staphylococcus aureus [7] = test: Downregulation of ribH gene expression in MBX-1090-resistant Staphylococcus aureus isolate d20A1 at 50 ug/ml by RT-PCR analysis relative to wild type; type: functional
Staphylococcus aureus [8] = test: Antibacterial activity against Staphylococcus aureus NCTC 8325 after 16 to 20 hrs by broth microdilution method; type: functional; method in brief: as §2
Staphylococcus aureus [9] = test: Antibacterial activity against Staphylococcus aureus NCTC 8325 after 16 to 20 hrs by broth microdilution method in presence of efflux pump inhibitor reserpine; type: functional
Method in brief: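 Broth microdilution in cation-adjusted MHB with reserpine at 20 µg/ml final in the medium as efflux inhibitor. Twofold DMSO dilutions were made (2% DMSO final) with 1 × 10^4 cells per well. Incubation was 37 °C for 16–20 h, with growth read at 600 nm.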

Staphylococcus aureus [10] = test: Antibacterial activity against Staphylococcus aureus NCTC 8325 carrying expression vector pG154 after 16 to 20 hrs by broth microdilution method; type: functional; method in brief: as §2
Staphylococcus aureus [11] = test: Antibacterial activity against Staphylococcus aureus NCTC 8325 carrying expression vector pG154 with mepA gene after 16 to 20 hrs by broth microdilution method; type: functional; method in brief: as §2
Staphylococcus aureus [12] = test: Antibacterial activity against Staphylococcus aureus NCTC 8325 carrying expression vector pG154 with mepA gene after 16 to 20 hrs by broth microdilution method in presence of anhydrous tetracycline; type: functional; method in brief: as §1
Staphylococcus aureus [13] = test: Antibacterial activity against Staphylococcus aureus NCTC 8325 carrying expression vector pG154 after 16 to 20 hrs by broth microdilution method in presence of anhydrous tetracycline; type: functional; method in brief: as §1
Staphylococcus aureus [14] = test: Upregulation of mepR gene expression in MBX-1090-resistant Staphylococcus aureus isolate d20A1 at 50 ug/ml by RT-PCR analysis relative to wild type; type: functional
Staphylococcus aureus [15] = test: Antibacterial activity against Staphylococcus aureus NCTC 8325 harboring genetic deletion of mepR gene after 16 to 20 hrs by broth microdilution method; type: functional; method in brief: as §2
Staphylococcus aureus [16] = test: Antibacterial activity against Staphylococcus aureus NCTC 8325 harboring genetic deletion of mepRA gene and carrying expression vector pG154 with mepA gene after 16 to 20 hrs by broth microdilution method; type: functional; method in brief: as §2
Staphylococcus aureus [17] = test: Antibacterial activity against Staphylococcus aureus NCTC 8325 harboring genetic deletion of mepRA gene and carrying expression vector pG154 after 16 to 20 hrs by broth microdilution method; type: functional; method in brief: as §2
Staphylococcus aureus [18] = test: Downregulation of ribA gene expression in MBX-1090-resistant Staphylococcus aureus isolate d20A1 at 50 ug/ml by RT-PCR analysis relative to wild type; type: functional
Staphylococcus aureus [19] = test: Modulation of protein A gene expression in MBX-1090-resistant Staphylococcus aureus isolate d20A1 at 50 ug/ml by RT-PCR analysis relative to wild type; type: functional
Staphylococcus aureus [20] = test: Upregulation of conventional hypothetical protein mRNA expression in MBX-1090-resistant Staphylococcus aureus isolate d20A1 at 50 ug/ml by RT-PCR analysis relative to wild type; type: functional
Staphylococcus aureus [21] = test: Upregulation of mepB gene expression in MBX-1090-resistant Staphylococcus aureus isolate d20A1 at 50 ug/ml by RT-PCR analysis relative to wild type; type: functional
Staphylococcus aureus [22] = test: microbe, parasite or virus in culture; conditions: isolate d20A1
Staphylococcus aureus [23] = test: Upregulation of mepA gene expression in MBX-1090-resistant Staphylococcus aureus isolate d20A1 at 50 ug/ml by RT-PCR analysis relative to wild type; type: functional
Staphylococcus aureus [24] = test: Selectivity ratio of MIC for Staphylococcus aureus NCTC 8325 harboring genetic deletion of mepRA gene and carrying expression vector pG154 with mepA gene in presence of anhydrous tetracycline to MIC for Staphylococcus aureus NCTC 8325 harboring genetic deletion of mepRA gene and carrying expression vector pG154 with mepA gene; type: functional
Method in brief: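 Ratio of the MIC with anhydrous tetracycline (100 ng/ml final, induces pG154-mepA) to the MIC without it. Both came from broth microdilution in cation-adjusted MHB with 2% DMSO and 1 × 10^4 cells per well, incubated at 37 °C for 16–20 h and read at 600 nm.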

Staphylococcus aureus [25] = test: Induction of mepA gene expression in Staphylococcus aureus NCTC 8325 at 0.5 ug/ml by RT-PCR analysis; type: functional, organism-based
Method in brief: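 NCTC 8325 diluted 1/200 in TSB and grown at 37 °C (250 rpm) to OD600 0.3. 5 ml aliquots exposed 3 h to compound or DMSO (2% final), triplicate cultures pooled. RNA was DNase-treated and 1 µg primed with random hexamers for cDNA, with a no-RT control. mepA signal normalized to rho, untreated set to 1. Mean of three experiments ± SD.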

Staphylococcus aureus [26] = test: Induction of mepR gene expression in Staphylococcus aureus NCTC 8325 at 0.5 ug/ml by RT-PCR analysis; type: functional, organism-based

Row | Compound | MIC (Staphylococcus aureus [1]) [µg/mL] | MIC (Staphylococcus aureus [3]) [µg/mL] | Selectivity ratio [5] | MIC (Staphylococcus aureus [6]) [µg/mL] | MIC (Staphylococcus aureus [8]) [µg/mL] | MIC (Staphylococcus aureus [9]) [µg/mL] | MIC (Staphylococcus aureus [10]) [µg/mL] | MIC (Staphylococcus aureus [11]) [µg/mL] | MIC (Staphylococcus aureus [12]) [µg/mL] | MIC (Staphylococcus aureus [13]) [µg/mL] | MIC (Staphylococcus aureus [15]) [µg/mL] | MIC (Staphylococcus aureus [16]) [µg/mL] | MIC (Staphylococcus aureus [17]) [µg/mL] | MIC (Staphylococcus aureus [22]) [µg/mL] | other results
1 | Cn1cc(NC(=O)c2cc(NC(=O)c3cc(NC=O)cn3C)cn2C)cc1C(=O)NCCC(=N)N [STALLIMYCIN] | 50 | 100 (≈ 208 µM) | 4 | 50 | 50 (≈ 104 µM) | 50 | 50 (≈ 104 µM) | 50 (≈ 104 µM) | 50 | 50 | 100 (≈ 208 µM) | 50 (≈ 104 µM) | 50 (≈ 104 µM) | 200 (≈ 415 µM) | fold change (FC) (Staphylococcus aureus [2]): 1.6; fold change (FC) (Staphylococcus aureus [4]): 1.5; fold change (FC) (Staphylococcus aureus [7]): 2.7; fold change (FC) (Staphylococcus aureus [14]): 39.2; fold change (FC) (Staphylococcus aureus [18]): 1.9; fold change (FC) (Staphylococcus aureus [19]): 2; fold change (FC) (Staphylococcus aureus [20]): 14.2; fold change (FC) (Staphylococcus aureus [21]): 25.5; fold change (FC) (Staphylococcus aureus [23]): 72.6
2 | c1cc2cc(-c3ccc4cc(C5=NCCN5)[nH]c4c3)[nH]c2cc1C1=NCCN1 | 1 | 0.5 (≈ 1.36 µM) | 4 | 0.5 | 0.5 (≈ 1.36 µM) | 0.25 | 0.5 (≈ 1.36 µM) | 0.5 (≈ 1.36 µM) | 4 | 0.5 | 1 (≈ 2.71 µM) | 0.5 (≈ 1.36 µM) | 0.5 (≈ 1.36 µM) | 2 (≈ 5.43 µM) | Selectivity ratio (Staphylococcus aureus [24]): 2; Activity (Staphylococcus aureus [25]): Active; Activity (Staphylococcus aureus [26]): Active
